Drawing on PubChem BioAssay AID1885 (Broad Institute, 2009), this text covers inhibition for 57 molecules.

Values joined by “and” are separate entries in the source; they are usually repeats but may differ in a detail not shown here. Identical values can stand only once. About 4,400 (1.5%) of roughly 300,000 compounds were called active.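 How the source made its calls: active means mean inhibition across valid replicates above about 55% (limit read from the data); inconclusive means mean below that limit but half or more replicates reach it; inactive means mean below it, under half of replicates reach it.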 The entries come from a sample that favours actives as a whole. Where a structure was tested more than once in an assay, its records may differ in their call.

The nature of this experiment: Trypanosoma cruzi replication blockers in host cells – luminescence, NIH3T3 host cells, primary screen (AID 1885).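 Further: signal also drops with host cell toxicity which is not excluded here; 0% = plate median of DMSO wells and 100% = zero luminescence signal; higher percent means less beta-gal luminescence so fewer parasites.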 The conditions noted are these: T. cruzi beta-gal in NIH3T3, luminescence, 90 h; stronger effect = higher value; concentration not given here. A digest of the protocol: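 compound dosing = single 50 nL compound addition per well in DMSO | material = NIH/3T3 host cells with β-galactosidase reporter T. cruzi | input = 5,000 host fibroblasts per well | timing = ≥90 h infection period, 3 h prior cell attachment | read-out basis = percent inhibition of parasite-derived β-gal signal | detection = GalScreen β-gal luminescence, detergent lysis, 60 min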
For the molecule `COC(C[C@@H]1O[C@@H]1C(=O)[C@@H](C)OCc1ccccc1)OC`, the inhibition is 3.07% (inactive).
The figure for `O=S(=O)(NCCc1csc(-c2ccccc2)n1)c1cccnc1` is 8.42% (inactive); for `O=C1C(=O)N(CC2COc3ccccc3O2)c2ccccc21` (configuration not stated) it is -17% (inactive).
Next, `COc1cc(NC(=O)CCNC(=O)Cn2ccc3ccccc3c2=O)cc(OC)c1OC`: -1.49% (inactive).
With `COc1ccc(C2CC(c3ccccc3)=NN2C(=O)c2ccc(Cl)c([N+](=O)[O-])c2)cc1` (configuration not stated), the inhibition was 54.8% (active).
Turning to `COCCN1C(=O)N(c2ccc(Cl)cc2)C(=O)C1CC(=O)Nc1cc(OC)cc(OC)c1` (configuration not stated), the inhibition was -12.9% (inactive).
For the molecule `COCCn1cnc2c1c(=O)n(Cc1ccc(Br)cc1)c(=O)n2Cc1ccccc1`, the inhibition is 19.6% (inactive).
Turning to `C=CCOc1ccc(/C=C/C(=O)OCC(=O)NCC2CCCO2)cc1` (configuration not stated), the inhibition is -9.89% (inactive).
For `CC(Oc1ccc(Br)cc1)C(=O)NCC(c1ccco1)N1CCCCC1` (configuration not stated), the inhibition was -0.255% (inactive).
With `Cc1ccc(NS(=O)(=O)c2ccc(C)c(NC(=O)COc3ccc4ccccc4c3)c2)c(C)c1`, the inhibition was 30.6% (inactive).
The figure for `CC(NC(=O)COC(=O)c1ccc2c(c1)OCO2)c1ccccc1` (configuration not stated) is -10.2% (inactive); for `CC(Nc1nc(N2CCCC2)nc2ccccc12)c1ccccc1` (configuration not stated) it is 58.1% (active).
Next, `COc1cnn(-c2ccc([N+](=O)[O-])cc2)c(=O)c1Cl`: 7.92% (inactive).
With `COc1ccc(-c2oc(/N=C/N3CCCC3)c(C#N)c2-c2ccc(OC)cc2)cc1`, the inhibition is 57.6% (active).
The figure for `CC(C)(C)NC(=O)Cn1cnc2cc([N+](=O)[O-])ccc2c1=O` is 33.5% (inactive).
Next, `CC(=O)N1CCN(CC(C)(C)NS(=O)(=O)c2ccc(C)cc2)CC1`: 11.8% (inactive); `COc1ccc(C2c3[nH]c4ccccc4c3C[C@H]3C(=O)N(CC(C)C)CC(=O)N23)c(OC)c1` (some centres not stated): 9.19% (inactive); `CC(=O)c1ccc(NC(=O)c2sc3nc4n(c(=O)c3c2C)CCCCC4)cc1`: -12.8% (inactive).
For `CC(C)c1nc(SCC(=O)NC(=O)NC(C)(C)C)n[nH]1`, the inhibition was -2.85% (inactive).
Next, `CCC(C)(C)n1nnnc1C(c1ccccc1OC)N1CCSCC1` (configuration not stated): -14.5% (inactive).
Next, `COc1ccc(NC(=S)NCCN2CCC(C)CC2)cc1`: -11.2% (inactive); `CC(C)(C)c1ccc(C(=O)NCCn2c(N)c(C#N)c3nc4ccccc4nc32)cc1`: -43.8% (inactive).
The figure for `COc1ccccc1CNC(=O)COn1nnc2ccc(S(=O)(=O)N3CCOCC3)cc21` is 3.8% (inactive); for `CN(CC(=O)Nc1cccc(F)c1)C(=O)C1CC(=O)N(CCc2ccccc2)C1` (configuration not stated) it is -2.73% (inactive); for `CC(C)c1nc(N2CCOCC2)c(C#N)c2c1COC(C)(C)C2` it is 12.5% (inactive).
As for `CCOc1ncccc1C(=O)NNC(=O)c1cccc(S(=O)(=O)Nc2ccccc2OC)c1`, the inhibition was 0.733% (inactive).
For the molecule `N=c1c2c(-c3ccccc3)c(-c3ccccc3)n(Cc3ccccc3)c2ncn1CCCO`, the inhibition is 70.5% (active).
Turning to `N#Cc1cc([N+](=O)[O-])ccc1Oc1cccc(/C=N/NC(=O)c2ccc(Cl)cc2)c1`, the inhibition was 74.5% (active).
The figure for `COc1ccc(CCNC(=O)C(=O)NCC2CCCN2S(=O)(=O)c2cccs2)cc1OC` (configuration not stated) is 17.5% (inactive); for `Cc1c(C(=O)N2CCCC2)c(S(=O)(=O)NCC(C)c2ccccc2)c(C)n1C` (configuration not stated) it is -5.32% (inactive).
Next, `OC(COc1ccc(Br)cc1)CN1CCCC1` (configuration not stated): 10.2% (inactive).
Next, `COc1ccc(C[C@H]2CN3C(=NC[C@H]3C)N2CCNC(=O)CCC2CCCCC2)cc1`: -4.54% (inactive); `Cc1ccccc1NCC(=O)N/N=C\c1ccc([N+](=O)[O-])s1`: 64.6% (active).
Regarding `CC(OC(=O)c1ccc(-n2cnnn2)cc1)C(=O)NCc1ccccc1` (configuration not stated), the inhibition is -10.5% (inactive).
Take `NC(N)=N/N=C/c1ccc(Cl)c([N+](=O)[O-])c1`: the inhibition was 60.6% (active).
The figure for `CC1CN(S(=O)(=O)c2ccc(C(=O)NN3CCN(C)CC3)cc2)CC(C)O1` (configuration not stated) is 6.61% (inactive).
`O=C(NCCN1CCOCC1)c1cc(-c2cccs2)nc2ccccc12`: the inhibition was -5.61% (inactive).
For the molecule `N#CCCN(C(=O)COC(=O)c1ccc(S(=O)(=O)N2CCCCCC2)cc1)c1ccccc1`, the inhibition is -2.09% (inactive).
Regarding `CCCn1nc(C(=O)NNC(=O)CSCC(=O)Nc2cc(C)on2)c2ccccc2c1=O`, the inhibition was -11.5% (inactive).
The figure for `CCNC(=O)COc1cc(C)c(Br)c(C)c1` is 8.23% (inactive); for `COc1ccc(NS(=O)(=O)c2ccc(N3CCN(CCO)CC3)c([N+](=O)[O-])c2)cc1` it is -24.8% (inactive).
With `O=C(N/N=C/c1ccccn1)c1cccnc1`, the inhibition is 3.75% (inactive).
Consider `CNC(=O)c1ccc(NC(=O)c2cccc(C(F)(F)F)c2)cc1`, for which the inhibition was -8.58% (inactive).
On to `O=C(COC(=O)c1ccc([N+](=O)[O-])cc1Cl)NC(=O)c1ccccc1`, for which the inhibition is -9.49% (inactive).
Next, `Cc1ccc(C(=O)C[n+]2cc(-c3ccccc3)n3c2CCCCC3)cc1`: 45.3% (inactive) and 65.4% (active).
Regarding `CC1=C/C(=N\OS(=O)(=O)c2ccccc2)C=CC1=O`, the inhibition is 68.7% (active).
For the molecule `Brc1ccc(OCCn2ccnc2)cc1`, the inhibition is 68.5% (active).
In the case of `Cc1cccc(-n2ncc(C#N)c2-n2cccc2)c1`, the inhibition was -8.8% (inactive).
The figure for `N#C/C(=C\C1=C(N2CCOCC2)C(=C\c2ccccc2)/CC1)C(=O)Nc1ccccc1F` is 57.8% (active); for `COc1ccccc1CCNC(=O)C1CCN(C(=O)/C=C/c2ccccc2)CC1` it is -2.7% (inactive).
On to `COc1ccccc1CCNC(=O)CN1C(=O)NC2(CCCC2)C1=O`, for which the inhibition is -8.97% (inactive).
Next, `COc1ccccc1NS(=O)(=O)c1ccc(C(=O)N2CCN(c3ccccc3O)CC2)cc1`: 0.881% (inactive); `Cc1cc2c(C)nc(N/N=C/c3ccccc3)nc2o1`: 22.4% (inactive); `Cc1nn(C)cc1S(=O)(=O)N1CCN(c2ccc(F)cc2)CC1`: 2.42% (inactive).
Consider `CCOc1ccc(S(=O)(=O)Nc2nc3cc(OC)ccc3s2)cc1`, for which the inhibition is -7.46% (inactive).
Next, `COc1cccc(COc2ccc(N(C)S(=O)(=O)c3ccccc3)cc2)c1`: 9.64% (inactive); `O=[N+]([O-])c1ccccc1OCCCCN1CCCCC1`: 1.28% (inactive).

Broadly, the inhibition is the drop in the measured response relative to a control, in per cent.
